The test system of one data set is A549. As to the kind of experiment: Cytotoxicity against human A549 cells by MTT assay. Format: functional, cell-based. Summed up:
(§1)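 ATCC-sourced tumour lines (HepG2, MCF7, MDA-MB-231, A-549) were tested with the MTT colorimetric method.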

A further data set concerns MDA-MB-231. The data set is described as follows: Cytotoxicity against human MDA-MB-231 cells by MTT assay. Format: functional, cell-based. Summed up: as §1
In data set [1] the test system is RAW264.7. As to the kind of experiment: Cytotoxicity against mouse RAW264.7 cells assessed as cell survival at 10 uM by trypan blue staining. Format: cell-based. To be noted: raw264.7, 10 µM. A digest of the protocol: (§2)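 RAW 264.7 macrophages (DMEM, 10% heat-inactivated FBS, 37 °C, 5% CO2) were exposed to compound at 10 or 100 µM alongside the LPS-activation protocol. Viability was scored by trypan blue staining.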

For data set [2], the system named is RAW264.7. The data set is described as follows: Antiinflammatory activity against LPS-stimulated mouse RAW264.7 cells assessed as inhibition of COX2 expression at 10 uM after 16 hrs by immunoblot analysis relative to control. Format: functional. Summed up:
(§3)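 RAW 264.7 murine macrophages (ATCC TIB-71) grown in DMEM with 10% heat-inactivated FBS, 37 °C, 5% CO2. Cells activated with E. coli LPS (0.01 µg/mL) for 16 h with or without compound. Lysates were loaded at equal protein and analysed by SDS-PAGE and Western blot. Antibodies were anti-iNOS and anti-COX-2 (1:1000, 180 min), with β-actin reprobe as loading control. ECL detection. Intensity expressed relative to LPS-only group (100%); mean ± SD, n = 3.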

Data set [3] can be described thus: Cytotoxicity against human Hep G2 cells by MTT assay. To be noted: HepG2. Format: functional, cell-based. A digest of the protocol:
as §1

For data set [4], the system named is RAW264.7. The data set is described as follows: Antiinflammatory activity against LPS-stimulated mouse RAW264.7 cells assessed as inhibition of iNOS expression at 10 uM after 16 hrs by immunoblot analysis relative to control. Format: functional. A digest of the protocol:
as §3

The subject of another data set is MCF7. The data set is described as follows: Cytotoxicity against human MCF7 cells by MTT assay. Format: functional, cell-based. A digest of the protocol:
as §1

Data set [5] concerns RAW264.7. As to the kind of experiment: Cytotoxicity against mouse RAW264.7 cells assessed as cell loss at 100 uM by trypan blue staining. Format: cell-based. As to conditions: raw264.7, 100 µM. Summed up: as §2
Data set [6] has as its system RAW264.7. The data set is described as follows: Cytotoxicity against mouse RAW264.7 cells assessed as decrease in beta-actin at 100 uM by trypan blue staining. Format: cell-based. As to conditions: raw264.7, 100 µM.

In brackets after ≈: the same amount, converted by molar mass. Activity calls are given as the source filed them. The calls are words filed in the database; no cut-off is given here.

As to `C=C(CC[C@@H](C)[C@H]1CC[C@H]2[C@@H]3C[C@@H]4O[C@@]45C[C@@H](O)C[C@H](O)[C@]5(C)[C@H]3CC[C@]12C)C(C)C` [GIBBEROEPOXYSTEROL], the results for the 50% inhibitory concentration (IC50) in the data set on A549 and in the data set on MDA-MB-231 were 15.5 µg/mL (≈ 36 µM) and 15.9 µg/mL (≈ 36.9 µM), respectively.

On to `C=C(/C=C/[C@@H](C)[C@H]1CC[C@H]2[C@@H]3CC(=O)[C@]4(O)C[C@@H](O)C[C@H](O)[C@]4(C)[C@H]3CC[C@]12C)C(C)C` [GIBBEROKETOSTEROL B], for which, in the data set on RAW264.7 [1], the Activity result is reported as “Non-toxic”. The result in the data set on RAW264.7 [2] and with RAW264.7 [4] was inactive. Further, the IC50 (in data set [3]; with A549; in the data set on MDA-MB-231; with MCF7) was > 30 µg/mL each time.

Consider `C=C(/C=C/[C@@H](C)[C@H]1CC[C@H]2[C@@H]3CC(=O)[C@H]4C[C@@H](O)C[C@H](O)[C@]4(C)[C@H]3CC[C@]12C)C(C)C` [GIBBEROKETOSTEROL C], for which the IC50 (in data set [3]; in the data set on A549; with MDA-MB-231; in the data set with MCF7) was > 30 µg/mL throughout.

Consider `C=C(CC[C@@H](C)[C@H]1CC[C@H]2[C@@H]3CC(=O)[C@]4(O)C[C@@H](O)C[C@H](O)[C@]4(C)[C@H]3CC[C@]12C)C(C)C` [GIBBEROKETOSTEROL], for which the Activity result is “Non-toxic” in the data set with RAW264.7 [1]; 68.3% in the data set with RAW264.7 [2]; 44.5% with RAW264.7 [4]; 38.4% in the data set with RAW264.7 [5]; “Active” in the data set on RAW264.7 [6]. The IC50 in data set [3] worked out at 13 µg/mL (≈ 29.1 µM); in the data set with A549, 14.5 µg/mL (≈ 32.5 µM); in the data set on MDA-MB-231 it was 14.4 µg/mL (≈ 32.2 µM); with MCF7 it was 14.1 µg/mL (≈ 31.6 µM).
